Reference: paper PMC5854750 (European Journal of Drug Metabolism and Pharmacokinetics, 2017)

Key:
[1] = system: healthy male volunteers; assay: Single-rising dose; format: in vivo, human
[2] = SRD component: plasma and urine pharmacokinetics; format: in vivo, human
[3] = Bioavailability/food effect; format: in vivo; settings: male, human, plasma, oral, 25 mg, Median t max
In short: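 Healthy men (18–45 y, BMI 18.5–29.9 kg/m2) in a randomised crossover received single oral 25 mg doses as tablet fasted, tablet after a high-fat, high-calorie meal, or 5-mg/mL solution fasted. Washout was at least 14 days, and PK sampling ran to Day 9 per period. Plasma was assayed by validated LC-MS/MS over 1.00–1000 nM (linear calibration, 1/x² weighting, QC in K3-EDTA plasma). Adjusted gMean ratios are reported with 90% CI.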

[4] = system: healthy male volunteers; assay: BA/FE component: safety and tolerability; format: in vivo, human; settings: Part 2 (BA/FE), 25 mg, six of 11 subjects
In short: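 Open-label, randomised three-way crossover in 12 healthy men (18–45 y, BMI 18.5–29.9 kg/m2). Each received single oral 25 mg doses: tablet fasted, tablet after a standardised high-fat, high-calorie meal, and 5-mg/mL solution fasted, in one of six sequences. Washout between periods was at least 14 days. Safety was monitored to Day 9 of each period, with spontaneous AEs recorded by onset, end time and intensity.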

[5] = cited from earlier work

C[C@@H](Oc1ccc(S(C)(=O)=O)cc1C(=O)N1C[C@@H]2C[C@]2(c2cc(C(F)(F)F)on2)C1)C(F)(F)F [BI 425809]
Subjects with at least one AE assessed as related to treatment ([1]; Part 1 (SRD), 27 of 72 subjects (includes placebo subjects)): 37.5%
Changes from baseline of QTcF interval, QT interval or heart rate vs placebo ([1]; Part 1, any of the doses tested): no statistically relevant differences
Colour discrimination and visual acuity tests ([1]; SRD): no changes from baseline
Incidence of AEs ([1]; SRD, 0.5-mg group): 16.7%
Incidence of AEs ([1]; SRD, 150-mg group): 100%
Subjects with eye disorder AE (photopsia, blurred vision or chromatopsia) ([1]; SRD, 150-mg group, n = 6): all six subjects
Subjects with at least one AE ([1]; SRD, all BI 425809 doses 0.5–150 mg, 34/54 subjects): 63.0%
Bond–Lader VAS scores of other items (calmness, contentment, external and internal perception) ([1]; SRD, dose levels of 100 and 150 mg): increased
Bond and Lader VAS and Bowdle VAS scores for subjective feelings of sedation ([1]; SRD, doses of 10 mg and greater): increase
Subjects with abnormalities on the Amsler grid test ([1]; SRD, one each at 25 and 100 mg): two subjects
Maximally tolerated dose ([1]; SRD, single oral dose, escalation terminated owing to dose-limiting AEs): 150 mg
ECG findings ([1]; both parts): No clinically relevant abnormal findings
Neurological examination findings ([1]; both parts): No clinically relevant abnormal findings
Subjects with at least one AE assessed as related to treatment ([1]; both parts, 33/83 subjects (includes placebo subjects)): 39.8%
Changes in laboratory parameters, hormone levels, haematology or vital signs ([1]; either part of the study): no clinically relevant changes
Time to disappearance of headache ([1]; first day of dosing): ≤ 12 h
Tolerability ([1]; single dose, anticipated therapeutic dose range of 5–25 mg): generally well-tolerated
Fractional renal excretion ([2]; SRD, similar across all dose groups): 5%
Tmax ([2]; male, human, plasma, oral): ~0.75 h
half-life ([2]; male, human, plasma, oral): 32.5 to 47 h
Tmax ([3]; 25-mg solution, fasted): 0.875 h
Tmax ([3]; 25-mg tablet, fasted): 4 h
Tmax ([3]; 25-mg tablet, fed): 1.77 h
Subjects with at least one AE assessed as related to treatment [4]: 54.5%
Biopharmaceutics Classification System class [5]: Class II
Permeability [5]: high
